This is a sample that favours compounds with a hit; in the whole collection about 3.5% have one here.
rRNA inh HTS = reduced GFP signal of wild-type E. coli, primary screen, bacterial rRNA inhibitor project, GFP/RFP fluorescence, OD600, single point | GFP signal change (wild-type ribosome), % (test concentration not listed) | 350,000 compounds, 1.6% hits | E. coli WT GFP vs humanized-ribosome RFP mutants, 24 h; hits give low values; DMSO median 0, no signal -100;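 active = significant combined selectivity score with lowered wild-type GFP, culture density cut under 30%, mutant RFP and density less affected; inactive = any of these conditions unmet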
PGC1a acetyl inh = inhibitors of PGC1a acetylation signal, primary screen, cell-based, U2OS, AlphaScreen, inhibitor mode | inhibition, % at 15.6 µM | AlphaScreen anti-acetyl-lysine; with virally co-expressed GCN5 acetyltransferase | 350,000 compounds, 0.17% hits | AID 651687, 2012;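 active = every replicate shows inhibition of at least 40%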;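 note: 0% = neutral control wells and 100% = positive control wells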
ERAP1 inh = human ERAP1 aminopeptidase inhibitors, primary screen, biochemical, single point, plate reader | Endoplasmic reticulum aminopeptidase 1 (Homo sapiens), Q9NZ08 | recombinant ERAP1, Leu-AMC fluorescence, 60 min | inhibition, % at 10.7 µM | 340,000 compounds, 0.15% hits | AID 652197, 2013;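 active = mean replicate inhibition of at least 30%, or all replicates individually reaching that 30% level; inactive = mean below 30% and not every replicate reaching it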;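 note: 0% = neutral control wells and 100% = L-leucinethiol positive control wells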
Env fusion inh = inhibitors of HIV-1 Env-driven cell-cell fusion, primary screen, HeLa-JRFL effector, CEM21 target cells, luciferase | inhibition, % at 12.3 µM | 360,000 compounds, 1.1% hits;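 active = mean replicate inhibition score of at least 50 and every replicate individually at or above 50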;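 note: 0% = plate neutral controls and 100% = maraviroc near 300 nM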
Cneo AK release = Cryptococcus neoformans cell lysis inducers, primary screen, AK release luminescence, single concentration; C. neoformans lysis, adenylate kinase release luminescence, 4 h; normalised: neutral wells 0, clomiphene wells 100; lysis activity, % at 15 µM; 360,000 compounds, 0.2% hits;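 active = mean lysis activity across replicates of at least 80%, whatever share of replicates individually reach that level; inactive = mean lysis activity below 80%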
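Assay system: C. neoformans cells. Amount: yeast cell density of 5 × 10^6 cells/mL. Technique: AK luminescence. Buffer or medium: YPD. Times: static 4 h at 37 °C with compound, 1 h detection. Dosing: single-point compound dose. Read-out: lysis from increased AK signal.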
FGF22 binding = binders of human FGF22 protein, primary screen, FGF22 synaptogenesis inhibitor project, biophysical, thermal shift, single point. Fibroblast growth factor 22 (Homo sapiens), Q9HCT0. recombinant FGF22 thermal shift, SYPRO orange fluorescence; percent of sucrose octasulfate shift, DMSO zero. 340,000 compounds, 1.5% hits. AID 651658, 2012. activity (Tm shift, normalised), % at 9.99 µM;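 active = mean Tm shift, scaled 0 neutral to 100 positive control, at about 1.3% or above, every replicate too, limit read from the data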
* marks the source's active call; other numbers are inactive results; [ ] = dose if it differs, or a comment.

Cc1ccc(-n2[nH]c(C)c(/C=N/c3ccccn3)c2=O)cc1 was read as rRNA inh HTS 9, PGC1a acetyl inh -4, ERAP1 inh -1, Env fusion inh -15 and Cneo AK release -1.
CN(Cc1ccccc1)C(=O)CNC(=O)Cn1cnc2ccccc2c1=O was read as PGC1a acetyl inh -5 and Cneo AK release 0.
`COC(=O)c1cccc(NC2CC(=O)N(c3ccc(OC)c(OC)c3)C2=O)c1` (stereo not given) gave PGC1a acetyl inh -1, Env fusion inh -22 and Cneo AK release -1.
Screening COc1ccc(C2=Nc3ccccc3N(C(=O)c3ccc4ncccc4c3)C2C(=O)NC2CCCC2)cc1 (stereo not given) returned rRNA inh HTS -3, ERAP1 inh 4, Env fusion inh -50 and FGF22 binding 0.
CCc1nn2cc(C(=O)c3cc(Cl)ccc3O)cnc2c1-c1ccc(F)cc1 was read as rRNA inh HTS -18*, ERAP1 inh -2, Env fusion inh -12 and FGF22 binding 0.
Screening N#Cc1c(-c2ccccc2)nc(SCC(=O)N(c2ccccc2)c2ccccc2)[nH]c1=O returned rRNA inh HTS -49*, PGC1a acetyl inh 14, ERAP1 inh 1, Env fusion inh 9, Cneo AK release 0 and FGF22 binding 1.
`C=CCn1c(Sc2ncc([N+](=O)[O-])s2)n[nH]c1=O` gave rRNA inh HTS -28*, PGC1a acetyl inh 4, Env fusion inh -96, Cneo AK release 1 and FGF22 binding 0.
CCOC(=O)Cc1csc(NC(=O)Nc2cccc(OC)c2)n1 was read as rRNA inh HTS -29*, ERAP1 inh -2, Env fusion inh 9, Cneo AK release -3 and FGF22 binding 0.
`CC1CCCCN1C(=O)COc1ccc(NC(=O)c2ccco2)cc1` (stereo not given) gave Env fusion inh -41 and Cneo AK release -8.
`COc1cc(/C=N/NC(=O)c2cc(-c3cccn3C)n[nH]2)cc(OC)c1OC` gave Env fusion inh inactive and Cneo AK release -2.
For C[C@H](CO)N1C[C@H](C)[C@H](CN(C)C(=O)Nc2ccc(F)cc2)Oc2ncccc2C1=O the results were rRNA inh HTS 8, PGC1a acetyl inh -1, ERAP1 inh 2, Env fusion inh 0[16.7 µM], Cneo AK release -1 and FGF22 binding 0.
For C[C@@H]1CN([C@@H](C)CO)C(=O)Cc2cc(NC(=O)c3ccncc3)ccc2O[C@@H]1CN(C)Cc1ccc(Cl)c(Cl)c1 the results were rRNA inh HTS -9, PGC1a acetyl inh -17, ERAP1 inh -3, Env fusion inh -22[16.7 µM], Cneo AK release -3 and FGF22 binding 0.
CN(C)c1ccc(C=c2c3cc(O)ccc3n3c2cc(-c2ccccc2)[n+]3C)cc1 was read as rRNA inh HTS 20, ERAP1 inh 56*, Env fusion inh 64* and FGF22 binding -1.
Screening COc1ccc(S(=O)(=O)N2CCOCC2)cc1NC(=O)C1CCCN1C(=O)c1cccs1 (stereo not given) returned rRNA inh HTS 8, PGC1a acetyl inh -4, ERAP1 inh 1, Env fusion inh -2, Cneo AK release -2 and FGF22 binding 0.
Screening CC(C)(C)C(=O)OCc1nc(-c2ccc(Cl)cc2)cs1 returned rRNA inh HTS -15, PGC1a acetyl inh 3, Env fusion inh -19, Cneo AK release -6 and FGF22 binding 0.
CC(C)(C)C(=O)c1c(N)[nH]c(C(=O)c2ccccc2)c1-c1ccc(Cl)cc1Cl was read as rRNA inh HTS -30*, ERAP1 inh 0, Env fusion inh 11 and FGF22 binding 0.
Screening NC(=S)NN=C1CCC(C2CCCCC2)CC1 (stereo not given) returned rRNA inh HTS -45*, PGC1a acetyl inh 10, ERAP1 inh -1, Env fusion inh 8, Cneo AK release 13 and FGF22 binding 0.

Screening results (PubChem BioAssay)
